Screening results (PubChem BioAssay)
GPR7 antag = GPR7 receptor antagonists, primary screen, cell-based, fluorescence, single concentration | GPR7-expressing cells, fluorescence antagonist assay | inhibition, % at 4.4 µM | hit rate 1.1% among 290,000 | AID 1861, 2009; in the data active = inhibition above about 16%, passing the limit was not always enough;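 note: cells stimulated with the agonist NPW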
Target sequence (P48145 whole entry, looked up): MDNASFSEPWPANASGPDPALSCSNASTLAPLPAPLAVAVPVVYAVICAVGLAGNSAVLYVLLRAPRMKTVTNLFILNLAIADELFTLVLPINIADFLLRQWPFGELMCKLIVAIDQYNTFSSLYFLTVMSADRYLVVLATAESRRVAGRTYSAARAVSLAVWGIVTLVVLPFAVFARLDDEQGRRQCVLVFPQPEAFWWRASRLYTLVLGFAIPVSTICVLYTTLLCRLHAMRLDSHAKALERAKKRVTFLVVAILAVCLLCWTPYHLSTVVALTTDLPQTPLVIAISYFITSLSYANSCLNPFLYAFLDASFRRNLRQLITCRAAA
OX1R antag-1 = OX1R (HCRTR1) antagonists, primary screen, fluorescence, CHO/OX1R cells, Fluo-8 calcium, orexin A | AID 434989, 2010 | inhibition, % at 5 µM | Orexin/Hypocretin receptor type 1 (Homo sapiens), O43613 | Fluo-8 calcium fluorescence | hit rate 0.43% among 330,000;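 active = inhibition above its plate's threshold, mean inhibition of all tested compounds on the plate plus 3 SD, cut at about 37% in these data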
GalR3 antagonist = GalR3 antagonists in HEK293 cells, primary screen, cell-based, fluorescence readout; HEK293 GalR3-CNG cAMP membrane potential fluorescence; galR3 body fused to GalR1 C-terminus; inhibition, % at 3 µM; Galanin receptor type 3 (Homo sapiens), O60755; hit rate 0.44% among 360,000; AID 651719, 2012;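 active = inhibition above the screen-wide average plus 3 SD, cut at about 13% in these data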;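 note: forskolin and galanin both at EC90 stimulate the cells; cAMP rise reported by CNG channel membrane potential dye signal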
Target sequence (O60755 1-299 limits assumed): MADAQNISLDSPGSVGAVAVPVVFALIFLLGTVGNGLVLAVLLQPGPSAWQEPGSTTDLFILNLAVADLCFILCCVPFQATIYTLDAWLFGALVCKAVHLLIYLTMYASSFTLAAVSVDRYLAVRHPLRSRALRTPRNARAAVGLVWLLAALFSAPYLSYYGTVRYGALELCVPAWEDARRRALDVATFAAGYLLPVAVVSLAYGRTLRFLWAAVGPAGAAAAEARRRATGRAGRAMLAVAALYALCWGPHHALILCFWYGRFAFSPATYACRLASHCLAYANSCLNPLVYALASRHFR
OX1R antag-2 = antagonists of human orexin 1 receptor (OX1R). Orexin/Hypocretin receptor type 1 (Homo sapiens), O43613. OX1R-expressing cells, FRET antagonist read-out. inhibition, % at 6.6 µM. hit rate 1.8% among 330,000. AID 485270, 2010; in the data active = inhibition mostly above about 38%, no sharp cut-off; inactive = mostly below about 40%
CHO parental Ca = ATP-evoked calcium signal inhibitors, parental CHO, primary screen, counter-screen for OX1R antagonist project, cell-based, fluorescence, Fluo-8 calcium dye | parental CHO-K1, ATP-induced calcium, Fluo-8 fluorescence | inhibition, % at 5.6 µM | hit rate 0.63% among 330,000 | AID 463079, 2010;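 active = inhibition above that plate's mean sample inhibition plus 3 SD, cut at about 26% in these data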
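Measured by: calcium-sensitive Fluo-8 fluorescence / Test system: CHO parental line / Controls: ATP-challenged DMSO wells low, unchallenged DMSO wells high / Measure: % inhibition / Compound: single nominal dose of 5.6 µM per compound / Replicates: single well per compound, no replicates / Reagent: ATP as calcium-mobilizing challenge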
Numbers stand for hits. Rows were chosen to be rich in hits. Some 3.1% of all compounds tested hit in one or more screens of this group.

What do the screens show for `Cc1ccsc1C(=O)N1CCCCCC1(C)C(=O)NCC(C)C` (stereo not drawn)?
GalR3 antagonist: inactive

Results for COc1cc([N+](=O)[O-])cc(/C=C2/SC(=S)N(Cc3ccccc3)C2=O)c1O ?
GPR7 antag: inactive; OX1R antag-1: 68; GalR3 antagonist: inactive; OX1R antag-2: inactive; CHO parental Ca: 49

What do the screens show for `C=CCN1[C@@H](C)[C@H](c2ccccc2)Oc2cccc(NCC(C)C)c2S1(=O)=O`?
GalR3 antagonist: inactive

Results for COc1ccccc1C(=O)N=c1sc2c(C)ccc(OC)c2n1C ?
GPR7 antag: inactive; OX1R antag-1: inactive; GalR3 antagonist: inactive; OX1R antag-2: inactive; CHO parental Ca: inactive

What do the screens show for `O=C(CCC(=O)OCC(=O)c1ccc([N+](=O)[O-])cc1)Nc1ccccc1Cl`?
GPR7 antag: inactive; OX1R antag-1: inactive; OX1R antag-2: 58; CHO parental Ca: inactive

How did CCCCCCCCCCCn1nnnc1N do in these assays?
GalR3 antagonist: inactive

How did CCCCCCCNC(=O)CC(NS(=O)(=O)c1ccc(NC(C)=O)cc1)C(C)C (stereo not drawn) do in these assays?
GPR7 antag: inactive; OX1R antag-1: inactive; GalR3 antagonist: inactive; OX1R antag-2: inactive; CHO parental Ca: inactive

How did COc1ccc(C(=O)NC(=S)NNC(=O)c2ccc(C)cc2)cc1 do in these assays?
OX1R antag-1: 59; GalR3 antagonist: inactive; OX1R antag-2: inactive; CHO parental Ca: 49

Results for Cc1ccc(/C=C2\SC(N3CCCC3)=NC2=O)cc1 ?
GPR7 antag: inactive; OX1R antag-1: inactive; GalR3 antagonist: inactive; OX1R antag-2: inactive; CHO parental Ca: inactive

Results for COCCCn1c(=N)c(C(=O)NCc2ccc3c(c2)OCO3)cc2c(=O)n3cccc(C)c3nc21 ?
GalR3 antagonist: inactive

How did CCN(Cc1ccccc1)C(=O)COC(=O)c1c(C)nsc1NC do in these assays?
OX1R antag-1: inactive; GalR3 antagonist: inactive; OX1R antag-2: 50.2; CHO parental Ca: inactive

What do the screens show for `COc1ccc2nc(CC(C)(C)CC(=O)O)c[n+]([O-])c2c1`?
GPR7 antag: inactive; OX1R antag-1: inactive; GalR3 antagonist: inactive; OX1R antag-2: 69; CHO parental Ca: inactive

How did COc1ccc2cc3cc(C(=O)NCc4ccco4)oc3nc2c1 do in these assays?
GPR7 antag: inactive; OX1R antag-1: inactive; GalR3 antagonist: inactive; OX1R antag-2: 54; CHO parental Ca: inactive

How did Cc1ccc2[nH]c3c(NCc4ccco4)ncnc3c2c1 do in these assays?
GPR7 antag: inactive; OX1R antag-1: inactive; GalR3 antagonist: inactive; OX1R antag-2: 50; CHO parental Ca: inactive

What do the screens show for `O=C(N/C(=C\c1ccccc1)C(=O)N1CCOCC1)c1ccccc1Br`?
GPR7 antag: inactive; OX1R antag-1: inactive; GalR3 antagonist: inactive; OX1R antag-2: inactive; CHO parental Ca: inactive

How did O=C(N/C(=C\c1ccc([N+](=O)[O-])cc1)C(=O)N1CCCCC1)c1ccccc1 do in these assays?
GPR7 antag: inactive; OX1R antag-1: inactive; GalR3 antagonist: inactive; OX1R antag-2: 75; CHO parental Ca: inactive

How did CN(C)S(=O)(=O)N1CCN(CC(O)COc2ccc3cc(Br)ccc3c2)CC1 (stereo not drawn) do in these assays?
GPR7 antag: inactive; OX1R antag-1: inactive; GalR3 antagonist: inactive; OX1R antag-2: inactive; CHO parental Ca: 40

Results for CC(=O)CC(=O)O[C@@H]1C=C[C@H](NC(=O)OC(C)(C)C)C1 ?
GalR3 antagonist: inactive

What do the screens show for `NS(=O)(=O)c1ccc(Oc2ccc(S(N)(=O)=O)cc2)cc1`?
GPR7 antag: inactive; OX1R antag-1: inactive; GalR3 antagonist: inactive; OX1R antag-2: inactive; CHO parental Ca: inactive

How did COc1cc(CCC(=O)Nc2cc(S(=O)(=O)N3CCOCC3)ccc2OC(C)C)cc(OC)c1OC do in these assays?
GalR3 antagonist: inactive

How did O=C(c1c[nH]c2ccccc12)N1CCN(Cc2ccccc2)CC1 do in these assays?
GPR7 antag: 18; OX1R antag-1: inactive; GalR3 antagonist: inactive; OX1R antag-2: inactive; CHO parental Ca: inactive

What do the screens show for `O=S(=O)(C=C(c1ccccc1)c1ccccc1)c1ccccc1`?
GPR7 antag: inactive; OX1R antag-1: 43; GalR3 antagonist: inactive; OX1R antag-2: inactive; CHO parental Ca: 48

Results for Cc1ccc(OC(=O)N(C)C[C@@H]2OCc3cn(nn3)CCCC(=O)N([C@@H](C)CO)C[C@H]2C)cc1 ?
GalR3 antagonist: inactive

How did Cc1ccc(C2CC2c2n[nH]c(=S)n2-c2ccc(Cl)cc2)cc1 (stereo not drawn) do in these assays?
GPR7 antag: inactive; OX1R antag-1: inactive; GalR3 antagonist: inactive; OX1R antag-2: inactive; CHO parental Ca: 86

Results for Cc1ccc(CN=c2c([N+](=O)[O-])nn(-c3ccc(Cl)cc3)n2O)cc1 ?
GPR7 antag: inactive; OX1R antag-1: inactive; GalR3 antagonist: inactive; OX1R antag-2: inactive; CHO parental Ca: inactive

What do the screens show for `Cc1ccc(NC(=O)c2nc(S(=O)(=O)Cc3ccccc3C)ncc2Cl)cc1C`?
GPR7 antag: inactive; OX1R antag-1: inactive; GalR3 antagonist: inactive; OX1R antag-2: inactive; CHO parental Ca: 40

How did Clc1cccc(Cc2c(-c3ccccc3)nc3ccc(Cl)cn23)c1 do in these assays?
GalR3 antagonist: inactive

What do the screens show for `CC(C)(C)NC(=O)c1cccc2c1C(=O)c1ccccc1-2`?
GPR7 antag: inactive; OX1R antag-1: inactive; GalR3 antagonist: inactive; OX1R antag-2: inactive; CHO parental Ca: inactive

What do the screens show for `COc1cccc(NC(=O)CN(C)C(=O)c2cn(-c3ccccc3)nc2-c2cccs2)c1`?
OX1R antag-1: inactive; GalR3 antagonist: inactive; OX1R antag-2: 51; CHO parental Ca: inactive

Results for CC1=Nc2ccccc2/C1=C\c1sc(Nc2ccc(C)cc2)nc1O ?
GPR7 antag: 19; OX1R antag-1: inactive; GalR3 antagonist: inactive; OX1R antag-2: inactive; CHO parental Ca: inactive

Results for Cc1ccccc1S(=O)(=O)N1[C@@H](c2ccc(Br)cc2)C(C(=O)O)=CC[C@H]1c1ccc(Cl)cc1 ?
OX1R antag-1: inactive; GalR3 antagonist: inactive; OX1R antag-2: inactive; CHO parental Ca: inactive

How did Cc1ccc(Cl)c(OCC(=O)NCC(c2cccs2)N2CCOCC2)c1 (stereo not drawn) do in these assays?
OX1R antag-1: inactive; GalR3 antagonist: inactive; OX1R antag-2: inactive; CHO parental Ca: inactive

Results for CC1CCCN(c2ccc([N+](=O)[O-])s2)C1 (stereo not drawn) ?
GPR7 antag: inactive; GalR3 antagonist: inactive

What do the screens show for `O=C(O)c1ccccc1Nc1ccc2nonc2c1[N+](=O)[O-]`?
GPR7 antag: inactive; GalR3 antagonist: inactive

Results for CC(C)(C)c1cc[n+](-c2[nH]c(=O)sc2/C=N/N=C(\[O-])c2cccnc2)cc1 ?
GPR7 antag: inactive; OX1R antag-1: inactive; GalR3 antagonist: inactive; OX1R antag-2: 58; CHO parental Ca: inactive

How did O=C(O)C1=CC[C@@H](c2ccc(Cl)cc2)N(S(=O)(=O)c2ccc(Cl)cc2)[C@H]1c1cccc(Cl)c1 do in these assays?
OX1R antag-1: inactive; GalR3 antagonist: inactive; OX1R antag-2: 85; CHO parental Ca: 78

Results for Cc1ccccc1-n1nnnc1SCC(C)C ?
GPR7 antag: inactive; OX1R antag-1: inactive; GalR3 antagonist: inactive; OX1R antag-2: inactive; CHO parental Ca: inactive

Results for CN(C)c1nnnn1Cc1ccccc1 ?
GPR7 antag: inactive; OX1R antag-1: inactive; GalR3 antagonist: inactive; OX1R antag-2: inactive; CHO parental Ca: inactive
